According to ChEMBL document CHEMBL4265908, “Structure-activity and structure-property relationships of novel Nrf2 activators with a 1,2,4-oxadiazole core and their therapeutic effects on acetaminophen (APAP)-induced acute liver injury” (Eur J Med Chem, 2018):
Calls of active or inactive are those of the source. No cut-off for these calls is given here.

Tests used:
[1] = target: T1, Nuclear factor erythroid 2-related factor 2 (Homo sapiens) (UniProt Q16236); test: Activation of Nrf2 in human HepG2-ARE-C8 cells assessed as induction of ARE-mediated luciferase activity at 0.01 uM after 24 hrs by luciferase reporter gene assay relative to control; format: cell-based
T1 sequence (whole entry): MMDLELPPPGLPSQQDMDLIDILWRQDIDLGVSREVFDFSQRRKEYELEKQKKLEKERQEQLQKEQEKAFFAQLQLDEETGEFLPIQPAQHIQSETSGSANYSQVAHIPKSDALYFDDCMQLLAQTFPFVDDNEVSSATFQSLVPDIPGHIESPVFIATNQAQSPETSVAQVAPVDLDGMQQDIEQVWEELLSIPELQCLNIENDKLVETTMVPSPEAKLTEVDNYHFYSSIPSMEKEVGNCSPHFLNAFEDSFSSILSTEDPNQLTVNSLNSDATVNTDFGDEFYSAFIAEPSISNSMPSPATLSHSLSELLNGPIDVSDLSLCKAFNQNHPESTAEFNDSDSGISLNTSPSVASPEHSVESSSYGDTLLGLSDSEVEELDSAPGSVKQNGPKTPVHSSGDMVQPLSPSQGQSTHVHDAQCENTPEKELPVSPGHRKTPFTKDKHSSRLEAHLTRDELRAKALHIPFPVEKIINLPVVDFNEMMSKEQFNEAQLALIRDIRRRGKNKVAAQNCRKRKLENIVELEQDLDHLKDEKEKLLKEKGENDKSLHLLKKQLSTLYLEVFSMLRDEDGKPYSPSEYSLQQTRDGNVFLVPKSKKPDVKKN
Summary of the method: (§1)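 HepG2-ARE-C8 cells stably carrying ARE-luciferase, grown in DMEM with 10% FBS at 37 °C and 5% CO2. Seeded at 5 × 10^4 cells/well, left overnight, then given compound diluted from a 10 mM DMSO stock for 24 h. Cells lysed and luciferase read as RLU. Inductivity = (RLUtest − RLUblank)/(RLUcontrol − RLUblank), with DMSO as control. Mean ± SEM of three experiments.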

[2] = target: T1, Nuclear factor erythroid 2-related factor 2 (Homo sapiens); test: Activation of Nrf2 in human HepG2-ARE-C8 cells assessed as induction of ARE-mediated luciferase activity at 20 uM after 24 hrs by luciferase reporter gene assay relative to control; format: cell-based; summary of the method: as §1
[3] = target: T1, Nuclear factor erythroid 2-related factor 2 (Homo sapiens); test: Activation of Nrf2 in human HepG2-ARE-C8 cells assessed as induction of ARE-mediated luciferase activity at 40 uM after 24 hrs by luciferase reporter gene assay relative to control; format: cell-based; summary of the method: as §1
[4] = target: T1, Nuclear factor erythroid 2-related factor 2 (Homo sapiens); test: Activation of Nrf2 in human LO2 cells cotreated with Nrf2 siRNA assessed as increase in Nrf2 mRNA expression level at 20 uM by qRT-PCR analysis; format: cell-based
Summary of the method: (§2)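 LO2 cells plated at 7 × 10^5 per 60 mm dish and transfected with 50 nM Nrf2 siRNA (scrambled siRNA as control). After 24 h, fresh medium was added and cells grown a further 48 h. Then 20 μM compound for 12 h. Nrf2, NQO1, GCLM and HO-1 mRNA measured by qRT-PCR, normalized to GAPDH, as fold over control.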

[5] = target: T1, Nuclear factor erythroid 2-related factor 2 (Homo sapiens); test: Activation of Nrf2 in human LO2 cells cotreated with Nrf2 siRNA assessed as increase in NQO1 mRNA expression level at 20 uM by qRT-PCR analysis; format: cell-based; summary of the method: as §2
[6] = target: T1, Nuclear factor erythroid 2-related factor 2 (Homo sapiens); test: Activation of Nrf2 in human LO2 cells cotreated with Nrf2 siRNA assessed as increase in GCLM mRNA expression level at 20 uM by qRT-PCR analysis; format: cell-based; summary of the method: as §2
[7] = target: T1, Nuclear factor erythroid 2-related factor 2 (Homo sapiens); test: Activation of Nrf2 in human LO2 cells cotreated with Nrf2 siRNA assessed as increase in HO-1 mRNA expression level at 20 uM by qRT-PCR analysis; format: cell-based; summary of the method: as §2
[8] = target: T1, Nuclear factor erythroid 2-related factor 2 (Homo sapiens); test: Activation of Nrf2 in human LO2 cells assessed as increase in Nrf2 mRNA expression level by qRT-PCR analysis; format: cell-based
Summary of the method: (§3)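 LO2 cells in DMEM with 10% FBS were exposed to 0, 2.5, 5, 10, 20 or 40 μM compound for 12 h. Transcripts measured by qRT-PCR: 40 cycles of 95 °C for 5 s and 60 °C for 30 s. Normalized to GAPDH and expressed as fold over the untreated control. Mean ± SD, n = 3.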

[9] = target: T1, Nuclear factor erythroid 2-related factor 2 (Homo sapiens); test: Activation of Nrf2 in human LO2 cells assessed as increase in NQO1 mRNA expression level by qRT-PCR analysis; format: cell-based; summary of the method: as §3
[10] = target: T1, Nuclear factor erythroid 2-related factor 2 (Homo sapiens); test: Activation of Nrf2 in human LO2 cells assessed as increase in GCLC mRNA expression level by qRT-PCR analysis; format: cell-based; summary of the method: as §3
[11] = tested on: L02; test: Hepatoprotective activity against APAP-induced cell injury in human LO2 cells assessed as increase in cell viability pretreated for 24 hrs followed by APAP treatment measured after 24 hrs by MTT assay; format: functional, cell-based
Summary of the method: (§4)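 LO2 cells plated for 12 h and pretreated for 24 h with 5, 10 or 20 μM compound. One arm was first transfected with 50 nM Nrf2 siRNA before receiving 20 μM compound. Medium then replaced with medium containing 8 mM APAP for 24 h. Viability by MTT at A570. Mean ± SD of three experiments.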

[12] = tested on: L02; test: Hepatoprotective activity against APAP-induced cell injury in human LO2 cells cotreated with Nrf2 siRNA assessed as cell viability at 20 uM pretreated for 24 hrs followed by APAP treatment measured after 24 hrs by MTT assay; format: functional; conditions: read-out: Activity; summary of the method: as §4
[13] = tested on: Mus musculus; test: In vivo activation of Nrf2 in APAP-induced liver injury in C57BL/6 mouse assessed as increase in Nrf2 mRNA expression level administered ip for 7 consecutive days followed by APAP challenge 1 hr post last compound dose and measured after 24 hrs by qRT-PCR analysis; format: functional, organism-based
Summary of the method: (§5)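 Female C57BL/6 mice (20–25 g, n = 10/group) received 10, 50 or 100 mg/kg/day ip in saline for 7 days. One hour after the last dose they received APAP 300 mg/kg in saline. Killed 24 h later. Serum ALT/AST by kit. Liver homogenates (pH 7.0 phosphate) used for GSH (A420, μmol/g protein), GST (A412, U/mg protein) and SOD. Liver also analyzed by western blot (β-actin normalized), qRT-PCR (GAPDH normalized) and H&E.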

[14] = tested on: Mus musculus; test: In vivo activation of Nrf2 in APAP-induced liver injury in C57BL/6 mouse assessed as increase in HO-1 mRNA expression level administered ip for 7 consecutive days followed by APAP challenge 1 hr post last compound dose and measured after 24 hrs by qRT-PCR analysis; format: functional, organism-based; summary of the method: as §5
[15] = tested on: Mus musculus; test: In vivo activation of Nrf2 in APAP-induced liver injury in C57BL/6 mouse assessed as increase in GCLM mRNA expression level administered ip for 7 consecutive days followed by APAP challenge 1 hr post last compound dose and measured after 24 hrs by qRT-PCR analysis; format: functional, organism-based; summary of the method: as §5
[16] = tested on: Mus musculus; test: Hepatoprotective activity against APAP-induced liver injury in C57BL/6 mouse assessed as decrease in APAP-induced cell necrosis administered ip for 7 consecutive days followed by APAP challenge 1 hr post last compound dose and measured after 24 hrs by hematoxylin/eosin staining based assay; format: functional, organism-based; summary of the method: as §5

Activity [1]: 2.75
Activity [2]: 24.7
Activity [3]: 48.7
Activity [4]: Active
Activity [5]: Active
Activity [6]: Active
Activity [7]: Active
Activity [8]: Dose-dependent effect
Activity [9]: Dose-dependent effect
Activity [10]: Dose-dependent effect
Compound: Cc1ccc(-c2noc(-c3ccc(F)c(F)c3)n2)cn1
Activity [11]: Dose-dependent effect
viability at 20 µM [12]: 50%
Activity [13]: Dose-dependent effect
Activity [14]: Dose-dependent effect
Activity [15]: Dose-dependent effect
Activity [16]: Dose-dependent effect
